Assay results as given in publication PMC5477668 (Journal of medicinal chemistry, 2017).

Key:
[1] = target: T1, PAD2 (Homo sapiens, UniProt Q9Y2J8); assay: Target engagement assay with HEK293T/PAD2 cells; format: cell-based
[2] = system: PAD1; assay: PAD1 inactivation kinetics; format: biochemical
Outline: (§1)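 Purified PAD enzyme (2.0 μM) was preincubated at 37 °C with various inactivator concentrations in 50 mM HEPES pH 7.6, 10 mM CaCl2 and 2 mM DTT. Aliquots taken over time were added to the same buffer containing 10 mM BAEE, run for 15 min, then quenched in liquid nitrogen. Citrulline was measured by COLDER. k_obs came from exponential decay fits, and k_inact and K_I from saturation fits. At least duplicate.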

[3] = target: T1, PAD2; assay: PAD2 inactivation kinetics; format: biochemical; conditions: for PAD2 potency: as compared to BB-F-amidine (4a) and BB-Cl-amidine (4b); for fold increase in PAD2 potency and selectivity: relative to Cl-amidine; for fold more potent PAD2 inhibitor in vitro: than BB-Cl-amidine (4b); for PAD2-selectivity: up to, other isozyme not named; for fold decrease in PAD2 potency: compared to 30a
Outline: as §1

[4] = system: PAD4; assay: PAD4 inactivation kinetics; format: biochemical
Outline: as §1

[5] = system: HEK293T cells; assay: Cytotoxicity study; format: cell-based, human; conditions: than BB-Cl-amidine (4b)
Outline: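 Human HEK293T cells were plated at 2.5 × 10⁶ cells/well. Next day they were exposed for 24 h to DMSO, Triton X-100, or a range of test-compound concentrations. Viability was read by XTT absorbance at 475 nm. EC50 came from an eight-point dose-response fit with range, slope factor and background terms.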

[6] = system: HEK293T/PAD2 cells; assay: Cellular uptake assay; format: in vitro ADME, human
Outline: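 HEK293T/PAD2 cells in HBS with 2 mM CaCl2 were treated with 0.5 μM ionomycin and test compound at 25 μM, as in the target engagement protocol. Cells were scraped, washed 4× with HBS, extracted in acetonitrile by sonication for 1 h at 0 °C, then cleared, filtered and analysed by LCMS. Analyte peak area was compared with the peak area of 25 μM compound injected directly.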

[7] = as compared to BB-F-amidine (4a)
[8] = as compared to BB-Cl-amidine (4b)

T1 sequence (Q9Y2J8 whole entry): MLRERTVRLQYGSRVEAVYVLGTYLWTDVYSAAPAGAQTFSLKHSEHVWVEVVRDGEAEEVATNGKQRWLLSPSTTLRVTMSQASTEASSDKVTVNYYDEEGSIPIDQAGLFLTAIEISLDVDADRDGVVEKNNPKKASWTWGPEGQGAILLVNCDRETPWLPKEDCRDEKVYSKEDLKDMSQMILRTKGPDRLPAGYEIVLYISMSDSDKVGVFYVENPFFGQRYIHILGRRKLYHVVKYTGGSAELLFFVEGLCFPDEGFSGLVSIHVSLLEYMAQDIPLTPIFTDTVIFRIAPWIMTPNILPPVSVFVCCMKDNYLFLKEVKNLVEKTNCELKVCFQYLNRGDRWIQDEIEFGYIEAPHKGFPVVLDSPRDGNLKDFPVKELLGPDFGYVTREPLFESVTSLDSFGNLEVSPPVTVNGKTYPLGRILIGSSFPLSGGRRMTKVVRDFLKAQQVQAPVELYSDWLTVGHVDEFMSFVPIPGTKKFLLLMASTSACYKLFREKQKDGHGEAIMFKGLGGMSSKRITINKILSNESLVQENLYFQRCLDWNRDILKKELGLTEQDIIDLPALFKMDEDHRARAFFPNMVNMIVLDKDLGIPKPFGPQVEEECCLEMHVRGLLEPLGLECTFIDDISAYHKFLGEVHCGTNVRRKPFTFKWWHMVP

## N=C(CF)NCCC[C@H](NC(=O)c1ccc(-c2ccccc2)cc1)c1nc2ccccc2[nH]1 [4a]
[1]; than BB-Cl-amidine (4b)
  fold less potent in the target engagement assay: ~ 3 fold

## N=C(CF)NCCC[C@H](NC(=O)c1ccccc1C(=O)O)c1nc2ccccc2[nH]1 [9a]
[2]; [7]
  fold increase in PAD1 inhibition: 18 fold
[3]
  PAD2 potency: relatively unaffected
[4]; [7]
  fold increase in PAD4 inhibition: 6.5 fold

## N=C(CCl)NCCC[C@H](NC(=O)c1ccccc1C(=O)O)c1nc2ccccc2[nH]1 [9b]
[2]; [8]
  fold increase in PAD1 inhibition: 1.8 fold
[3]
  PAD2 potency: relatively unaffected
[4]; [8]
  fold increase in PAD4 inhibition: 2.3 fold

## CCn1c([C@H](CCCNC(=N)CF)NC(=O)c2ccccc2C(=O)O)nc2ccccc21 [11a]
[3]; [7]
  fold increase in PAD2 inhibition: 26 fold

## N=C(CF)NCCC[C@H](NC(=O)c1cccc2c1C(=O)NC2)c1nc2ccccc2[nH]1 [14a]
[3]; as compared to 9a
  fold increase in PAD2 inhibition: ~ 7 fold
[3]; [7]
  fold increase in PAD2 inhibition: ~ 9 fold
[4]; as compared to 9a
  fold increase in PAD4 inhibition: ~ 1.4 fold

## CCn1c([C@H](CCCNC(=N)CF)NC(=O)c2cccc3c2C(=O)NC3)nc2ccccc21 [16a]
[1]; at 25 μM, HEK293T/PAD2 cells
  occupancy of PAD2: roughly half as potent
[3]; as compared to 9a
  fold increase in PAD2 inhibition: ~ 41 fold
[3]; [7]
  fold increase in PAD2 inhibition: ~ 51 fold

## COc1cccc2c1nc([C@H](CCCNC(=N)CF)NC(=O)c1cccc3c1C(=O)NC3)n2C [30a]
[5]
  fold less cytotoxic: > 30 fold
[6]; than 41a
  fold more compound able to enter HEK293T cells: 6 fold
[3]
  fold increase in PAD2 potency and selectivity: > 100 fold
  fold more potent PAD2 inhibitor in vitro: 12–50 fold
  PAD2-selectivity: up to 106 fold

## CCn1c([C@H](CCCNC(=N)CF)NC(=O)c2cccc3c2C(=O)NC3)nc2c(OC)cccc21 [31a]
[5]
  fold less cytotoxic: > 30 fold
[3]
  fold decrease in PAD2 potency: 4 fold
  fold more potent PAD2 inhibitor in vitro: 12–50 fold

## CCOc1cccc2c1nc([C@H](CCCNC(=N)CF)NC(=O)c1cccc3c1C(=O)NC3)n2C [32a]
[5]
  fold less cytotoxic: > 30 fold
[3]
  fold decrease in PAD2 potency: ~ 2 fold
  fold more potent PAD2 inhibitor in vitro: 12–50 fold

## CCOc1cccc2c1nc([C@H](CCCNC(=N)CCl)NC(=O)c1cccc3c1C(=O)NC3)n2C [32b]
[3]
  fold decrease in PAD2 potency: ~ 2 fold

## COc1ccc2c(c1)nc([C@H](CCCNC(=N)CF)NC(=O)c1cccc3c1C(=O)NC3)n2C [37a]
[5]
  fold less cytotoxic: > 30 fold
[3]
  fold more potent PAD2 inhibitor in vitro: 12–50 fold

## CCN1Cc2cccc(C(=O)N[C@@H](CCCNC(=N)CF)c3nc4c(OC)cccc4n3C)c2C1=O [41a]
[6]; than unsubstituted lactams 30a, 31a, 32a, and 37a, mass spectrometry
  fold less compound internalized by the cell: ~ 6 fold
[3]; [7]
  fold increase in PAD2 inhibition: > 300 fold
[3]
  fold increase in PAD2 potency and selectivity: > 100 fold
  PAD2-selectivity: up to 106 fold

## COc1cccc2c1nc([C@H](CCCNC(=N)CF)NC(=O)c1cccc3c1C(=O)N(C)C3)n2C [49a]
[3]
  fold increase in PAD2 potency and selectivity: > 100 fold
  PAD2-selectivity: up to 106 fold
